Source: ChEMBL document CHEMBL1126698, “Synthesis and amnesia-reversal activity of a series of 7- and 5-membered 3-acylamino lactams” (1993)

What was measured:
Assay type in all cases: functional
[1] = tested on: Mus musculus; test: Amnesia-reversal activity in scopolamine-induced amnesia model of mice at 1 mg/kg i.p.; details: route intraperitoneal
Method in brief: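 Step-through passive avoidance in male CD1 mice (24–28 g). Scopolamine hydrobromide 1.5 mg/kg sc given 15 min before the acquisition trial. Test substance given ip 30 min before acquisition at a dose equimolar to 1 mg/kg Piracetam. Retention latency end point 300 s. AA is the treated-to-sham ratio of confrontation indices (×100), each index computed from Mann-Whitney U against the scopolamine-only group.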

[2] = tested on: Mus musculus; test: Amnesia-reversal activity in ECS-induced amnesia model of mice at 1 mg/kg i.p.; details: route intraperitoneal
Method in brief: (§1)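 Male CD1 mice (24–28 g), step-through passive avoidance. Amnesia induced by ECS through auricular electrodes (20 mA, 0.6 ms pulses, 0.5 s, 50 Hz) immediately after the acquisition trial. Compound given ip 30 min before acquisition, at doses equimolar to 1 or 10 mg/kg Piracetam. Retention latency capped at 300 s. AA = CI(treated)/CI(sham) × 100, with CI derived from Mann-Whitney U versus amnesic controls.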

[3] = tested on: Mus musculus; test: Amnesia-reversal activity in ECS-induced amnesia model of mice at 10 mg/kg i.p.; details: route intraperitoneal; method in brief: as §1
[4] = tested on: Mus musculus; test: Amnesia-reversal activity (AA) evaluated in ECS-induced amnesia model of mice at a dose of 100 mg/kg
Method in brief: (§2)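 Male CD1 mice (24–28 g), step-through passive avoidance, retention end point 300 s. ECS via auricular electrodes (20 mA, 0.6 ms pulses, 0.5 s, 50 Hz) immediately after the acquisition trial. Compounds given ip 30 min before acquisition at doses equimolar to 1, 10 (and 100 for references) mg/kg Piracetam. Retention latency vs control by Mann-Whitney U. AA = CI treated/CI sham ×100.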

[5] = tested on: Mus musculus; test: Amnesia-reversal activity evaluated in scopolamine-induced amnesia model of mice at a dose of 1 mg/kg
Method in brief: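 Male CD1 mice (24–28 g), step-through passive avoidance, retention end point 300 s. Scopolamine hydrobromide 1.5 mg/kg sc 15 min before acquisition. Compounds given ip 30 min before acquisition at a dose equimolar to 1 mg/kg Piracetam. Retention latency vs control by Mann-Whitney U. AA = CI treated/CI sham ×100.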

[6] = tested on: Mus musculus; test: Amnesia-reversal activity evaluated in ECS-induced amnesia model of mice at a dose of 1 mg/kg; method in brief: as §2
[7] = tested on: Mus musculus; test: Amnesia-reversal activity evaluated in ECS-induced amnesia model of mice at a dose of 10 mg/kg; method in brief: as §2

SMILES	AA [1]	AA [2]	AA [3]	AA [4]	AA [5]	AA [6]	AA [7]
COc1cc(C(=O)NC2CCCCNC2=O)cc(OC)c1OC (stereo not drawn)	0	31	42	–	–	–	–
O=C1NCCCCC1NC(=O)[C@@H]1CCCN1C(=O)OCc1ccccc1 (stereo partly drawn)	27	0	–	–	–	–	–
NC(=O)CN1CCCC1=O [PIRACETAM]	–	0	0	39	–	–	–
O=CCN1CCCC[C@H](NC(=O)CCCc2ccccc2)C1=O	–	–	–	–	26	0	25
N[C@H]1CCCCNC1=O	–	–	–	–	47	37	26
N[C@@H]1CCCCNC1=O	–	–	–	–	44	0	25
NC(=O)CN1CCCC[C@H](NC=O)C1=O	0	55	9	–	–	–	–
NC(=O)CN1CC(O)CC1=O (stereo not drawn) [OXIRACETAM]	0	31	8	57	–	–	–
O=C(N[C@@H]1CCCCNC1=O)c1cccc(C(F)(F)F)c1	15	21	0	–	–	–	–
O=C(CCCc1ccccc1)N[C@H]1CCCCN(CCO)C1=O	12	7	20	–	–	–	–
COC(=O)CN1CCCC[C@H](NC=O)C1=O	0	0	9	–	–	–	–
O=CNC1CCCCNC1=O (stereo not drawn)	49	71	55	–	–	–	–
O=CN[C@H]1CCCCN(CCO)C1=O	7	46	61	–	–	–	–
COc1ccc(C(=O)NC2CCCCNC2=O)cc1 (stereo not drawn)	0	37	37	–	–	–	–
O=C(CCCc1ccccc1)NC1CCCCNC1=O (stereo not drawn)	5	0	0	–	–	–	–
N[C@H]1CCNC1=O	–	–	–	–	0	24	0
CC(=O)NC1CCCCNC1=O (stereo not drawn)	39	7	14	–	–	–	–
O=CNC1CCNC1=O (stereo not drawn)	–	–	–	–	0	53	9
COC(=O)CN1CCCC[C@H](NC(=O)CCCc2ccccc2)C1=O	–	–	–	–	0	0	0
O=C(NC1CCCCNC1=O)c1cccc(C(F)(F)F)c1 (stereo not drawn)	65	18	17	–	–	–	–
NC(=O)CN1CCCC[C@H](NC(=O)CCCc2ccccc2)C1=O	0	0	0	–	–	–	–
O=C(CN1CCCC1=O)NC1CCCCNC1=O (stereo not drawn)	21	10	0	–	–	–	–
COc1ccc(C(=O)N2CCCC2=O)cc1 [ANIRACETAM]	18	29	0	83	–	–	–
O=C(NC1CCNC1=O)c1cccc(C(F)(F)F)c1 (stereo not drawn)	0	51	58	–	–	–	–
